Data taken from ChEMBL document CHEMBL3352456, “Design, synthesis and biological activity of a novel Rutin analogue with improved lipid soluble properties” (Bioorg Med Chem, 2015).
Active and inactive are the calls of the source. No cut-off for these calls is given here.

Legend:
Trichophyton rubrum [1] = assay: Antifungal activity against Trichophyton rubrum (Castellani) Sabouraud IHME 4321 assessed as growth inhibition at 100 ug/ml measured on day 7 by sabouraud dextrose agar diffusion method relative to control; assay type: functional; settings: (Castellani) Sabouraud IHME 4321, 168 h, read-out: GI
Summary of the method: (§1)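 Dermatophyte strains kept on Sabouraud dextrose agar slants. Mycelium disks (10 mm) from a stationary-phase culture grown at 26 ± 1 °C on cellophane over SDA to log phase, then moved onto SDA containing compound added from DMSO stock at 45 °C (final DMSO 0.1%; DMSO-only controls). Colony diameter measured daily for 7 days. % inhibition = (dex − dex')/dex × 100. Three replicates per concentration; mean of three independent experiments.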

K562 [2] = assay: Induction of apoptosis in human K562 cells assessed as live cells at 5 uM after 3 days by Annexin-V staining-based assay (reference value: 87.33%); assay type: functional
Nannizzia gypsea [3] = assay: Antifungal activity against Nannizzia gypsea (Bodin) Guiart et Grigoraki CBS 286.63 assessed as growth inhibition at 20 ug/ml measured on day 7 by sabouraud dextrose agar diffusion method relative to control; assay type: functional; settings: (Bodin) Guiart et Grigoraki CBS 286.63, 168 h, read-out: GI; summary of the method: as §1
Epidermophyton floccosum [4] = assay: Antifungal activity against Epidermophyton floccosum (Hartz) Langeron and Milochevitch CBS 358.93 assessed as growth inhibition at 20 ug/ml measured on day 7 by sabouraud dextrose agar diffusion method relative to control; assay type: functional; summary of the method: as §1
Nannizzia gypsea [5] = assay: Antifungal activity against Nannizzia gypsea (Bodin) Guiart et Grigoraki CBS 286.63 assessed as growth inhibition at 100 ug/ml measured on day 7 by sabouraud dextrose agar diffusion method relative to control; assay type: functional; settings: (Bodin) Guiart et Grigoraki CBS 286.63, 168 h, read-out: GI; summary of the method: as §1
[6] = Antioxidant activity assessed as superoxide anion radical scavenging by photochemiluminescence method relative to trolox; assay type: physicochemical
Summary of the method: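 Superoxide was generated photochemically from luminol under UV light (351 nm). Lag time (water-soluble, ACW) or integrated light emission over 180 s (lipid-soluble, ACL) was compared with a Trolox standard curve. Samples were centrifuged 5 min at 16000 g and diluted 1:40 in water (ACW) or methanol (ACL). Triplicate determinations.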

K562 [7] = assay: Induction of apoptosis in human K562 cells assessed as early apoptotic cells at 5 uM after 3 days by Annexin-V staining-based assay (reference value: 5.41%); assay type: functional
Epidermophyton floccosum [8] = assay: Antifungal activity against Epidermophyton floccosum (Hartz) Langeron and Milochevitch CBS 358.93 assessed as growth inhibition at 100 ug/ml measured on day 7 by sabouraud dextrose agar diffusion method relative to control; assay type: functional; summary of the method: as §1
K562 [9] = assay: Antiproliferative activity against human K562 cells assessed as cell number after 3 days by Coulter counter; settings: K562, 72 h
Paraphyton cookei [10] = assay: Antifungal activity against Nannizzia cajetani Ajello CBS 495.70 assessed as growth inhibition at 20 ug/ml measured on day 7 by sabouraud dextrose agar diffusion method relative to control; assay type: functional; settings: Ajello CBS 495.70, 168 h, read-out: GI; summary of the method: as §1
K562 [11] = assay: Induction of apoptosis in human K562 cells assessed as late apoptotic cells at 10 uM after 3 days by Annexin-V staining-based assay (reference value: 5.96%); assay type: functional
[12] = Antifungal activity against Microsporum canis Bodin CBS 4727 assessed as growth inhibition at 100 ug/ml measured on day 7 by sabouraud dextrose agar diffusion method relative to control; assay type: functional; summary of the method: as §1
Trichophyton violaceum [13] = assay: Antifungal activity against Trichophyton violaceum Malmsten CBS 459.61 assessed as growth inhibition at 20 ug/ml measured on day 7 by sabouraud dextrose agar diffusion method relative to control; assay type: functional; settings: Malmsten CBS 459.61, 168 h, read-out: GI; summary of the method: as §1
[14] = target: Nuclear factor NF-kappa-B complex (Homo sapiens) (UniProt Q00653+P19838+Q04206); assay: Inhibition of NF-kappaB (unknown origin)/32P-labeled oligonucleotide interaction at 0.1 to 10 mM after 20 mins by electrophoretic mobility shift assay; assay type: protein-complex assay
Summary of the method: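 Probe was a double-stranded 32P-labelled oligonucleotide (0.25 ng) in buffer of 10% glycerol, 0.05% NP-40, 10 mM Tris-HCl pH 7.5, 50 mM NaCl, 0.5 mM DTT and 10 mM MgCl2. Compound and probe were bound for 20 min at room temperature, then recombinant NF-kappaB p50 was added for a further 20 min. Samples were run on 6% polyacrylamide in 0.25× TBE at 200 V.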

Trichophyton tonsurans [15] = assay: Antifungal activity against Trichophyton tonsurans Malmsten CBS 483.76 assessed as growth inhibition at 20 ug/ml measured on day 7 by sabouraud dextrose agar diffusion method relative to control; assay type: functional; settings: Malmsten CBS 483.76, 168 h, read-out: GI; summary of the method: as §1
K562 [16] = assay: Induction of apoptosis in human K562 cells assessed as apoptotic cells at 5 uM after 3 days by Annexin-V staining-based assay (reference value: 11.37%); assay type: functional
K562 [17] = assay: Induction of apoptosis in human K562 cells assessed as apoptotic cells at 10 uM after 3 days by Annexin-V staining-based assay (reference value: 11.37%); assay type: functional
[18] = Antioxidant activity assessed as inhibition of AAPH-induced peroxyl radical generation by oxygen radical absorbance capacity assay relative to trolox; assay type: physicochemical
Summary of the method: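 Run at 37 °C and pH 7.4 with fluorescein (85 nM) as the probe and AAPH as the peroxyl radical source. Compounds were dissolved fresh in PBS. Fluorescence read at ex 485/em 538 nm every 5 min for up to 30 min after AAPH addition. Net area under the decay curve (blank minus sample) was calibrated against Trolox at 10–50 μM and given as Trolox equivalents.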

Trichophyton violaceum [19] = assay: Antifungal activity against Trichophyton violaceum Malmsten CBS 459.61 assessed as growth inhibition at 100 ug/ml measured on day 7 by sabouraud dextrose agar diffusion method relative to control; assay type: functional; settings: Malmsten CBS 459.61, 168 h, read-out: GI; summary of the method: as §1
[20] = test system: Trichophyton mentagrophytes; assay: Antifungal activity against Trichophyton mentagrophytes (Robin) Blanchard CBS 160.66 assessed as growth inhibition at 100 ug/ml measured on day 7 by sabouraud dextrose agar diffusion method relative to control; assay type: functional; settings: (Robin) Blanchard CBS 160.66, 168 h, read-out: GI; summary of the method: as §1
K562 [21] = assay: Induction of apoptosis in human K562 cells assessed as dead cells at 5 uM after 3 days by Annexin-V staining-based assay (reference value: 1.29%); assay type: functional
[22] = Octanol-water partition coefficient, log P of the compound at 5 mg/20 ml after 30 mins by spectrophotometric analysis; assay type: physicochemical
Summary of the method: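 Octanol and water (pH 6), 20 mL each, stirred 30 min at 25 °C, then centrifuged 10 min at 4,000 rpm. Compound concentration in each phase measured spectrophotometrically at 360 nm. LogP = log of the octanol/water concentration ratio.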

[23] = Antifungal activity against Microsporum canis Bodin CBS 4727 assessed as growth inhibition at 20 ug/ml measured on day 7 by sabouraud dextrose agar diffusion method relative to control; assay type: functional; summary of the method: as §1
K562 [24] = assay: Induction of apoptosis in human K562 cells assessed as dead cells at 10 uM after 3 days by Annexin-V staining-based assay (reference value: 1.29%); assay type: functional
Nannizzia gypsea [25] = assay: Antifungal activity against Microsporum gypseum (Bodin) Guiart and Grigorakis IHME 3999 assessed as growth inhibition at 100 ug/ml measured on day 7 by sabouraud dextrose agar diffusion method relative to control; assay type: functional; settings: (Bodin) Guiart and Grigorakis IHME 3999, 168 h, read-out: GI; summary of the method: as §1
Nannizzia gypsea [26] = assay: Antifungal activity against Microsporum gypseum (Bodin) Guiart and Grigorakis IHME 3999 assessed as growth inhibition at 20 ug/ml measured on day 7 by sabouraud dextrose agar diffusion method relative to control; assay type: functional; settings: (Bodin) Guiart and Grigorakis IHME 3999, 168 h, read-out: GI; summary of the method: as §1
K562 [27] = assay: Induction of apoptosis in human K562 cells assessed as early apoptotic cells at 10 uM after 3 days by Annexin-V staining-based assay (reference value: 5.41%); assay type: functional
Trichophyton rubrum [28] = assay: Antifungal activity against Trichophyton rubrum (Castellani) Sabouraud IHME 4321 assessed as growth inhibition at 20 ug/ml measured on day 7 by sabouraud dextrose agar diffusion method relative to control; assay type: functional; settings: (Castellani) Sabouraud IHME 4321, 168 h, read-out: GI; summary of the method: as §1
K562 [29] = assay: Induction of apoptosis in human K562 cells assessed as live cells at 10 uM after 3 days by Annexin-V staining-based assay (reference value: 87.33%); assay type: functional
[30] = test system: Trichophyton mentagrophytes; assay: Antifungal activity against Trichophyton mentagrophytes (Robin) Blanchard CBS 160.66 assessed as growth inhibition at 20 ug/ml measured on day 7 by sabouraud dextrose agar diffusion method relative to control; assay type: functional; settings: (Robin) Blanchard CBS 160.66, 168 h, read-out: GI; summary of the method: as §1
K562 [31] = assay: Induction of apoptosis in human K562 cells assessed as late apoptotic cells at 5 uM after 3 days by Annexin-V staining-based assay (reference value: 5.96%); assay type: functional
Trichophyton tonsurans [32] = assay: Antifungal activity against Trichophyton tonsurans Malmsten CBS 483.76 assessed as growth inhibition at 100 ug/ml measured on day 7 by sabouraud dextrose agar diffusion method relative to control; assay type: functional; settings: Malmsten CBS 483.76, 168 h, read-out: GI; summary of the method: as §1
[33] = Antioxidant activity assessed as superoxide anion radical scavenging by photochemiluminescence method relative to trolox using formulation containing O/W; assay type: physicochemical
Paraphyton cookei [34] = assay: Antifungal activity against Nannizzia cajetani Ajello CBS 495.70 assessed as growth inhibition at 100 ug/ml measured on day 7 by sabouraud dextrose agar diffusion method relative to control; assay type: functional; settings: Ajello CBS 495.70, 168 h, read-out: GI; summary of the method: as §1

Nuclear factor NF-kappa-B complex (Homo sapiens), sequence (P19838 whole entry, looked up): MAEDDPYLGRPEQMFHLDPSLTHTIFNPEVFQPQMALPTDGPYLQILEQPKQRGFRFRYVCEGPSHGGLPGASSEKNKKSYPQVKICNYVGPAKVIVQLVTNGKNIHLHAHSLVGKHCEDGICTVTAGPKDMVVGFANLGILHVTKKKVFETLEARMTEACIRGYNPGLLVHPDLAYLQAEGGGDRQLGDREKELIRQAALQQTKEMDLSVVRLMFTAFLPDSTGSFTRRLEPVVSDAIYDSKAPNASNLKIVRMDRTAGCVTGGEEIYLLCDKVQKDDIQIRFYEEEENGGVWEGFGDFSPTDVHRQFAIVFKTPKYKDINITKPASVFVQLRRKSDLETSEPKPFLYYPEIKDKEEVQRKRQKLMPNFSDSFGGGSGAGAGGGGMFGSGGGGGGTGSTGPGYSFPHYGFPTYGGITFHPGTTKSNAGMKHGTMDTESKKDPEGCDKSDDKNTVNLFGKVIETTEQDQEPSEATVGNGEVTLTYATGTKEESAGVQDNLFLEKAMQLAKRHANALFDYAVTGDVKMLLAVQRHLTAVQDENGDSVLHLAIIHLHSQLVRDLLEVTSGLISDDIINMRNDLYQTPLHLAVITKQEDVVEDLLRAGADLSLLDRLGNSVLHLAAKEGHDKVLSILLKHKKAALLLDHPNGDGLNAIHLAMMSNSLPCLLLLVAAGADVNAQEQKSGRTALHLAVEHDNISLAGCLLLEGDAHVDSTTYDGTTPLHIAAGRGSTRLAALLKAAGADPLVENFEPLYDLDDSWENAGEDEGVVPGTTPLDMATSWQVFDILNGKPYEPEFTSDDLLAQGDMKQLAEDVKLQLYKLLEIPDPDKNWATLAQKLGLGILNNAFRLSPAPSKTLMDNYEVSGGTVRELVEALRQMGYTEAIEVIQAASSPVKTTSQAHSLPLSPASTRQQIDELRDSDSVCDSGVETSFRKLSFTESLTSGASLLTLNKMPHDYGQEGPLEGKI
Nuclear factor NF-kappa-B complex (Homo sapiens), sequence (Q00653 whole entry, looked up): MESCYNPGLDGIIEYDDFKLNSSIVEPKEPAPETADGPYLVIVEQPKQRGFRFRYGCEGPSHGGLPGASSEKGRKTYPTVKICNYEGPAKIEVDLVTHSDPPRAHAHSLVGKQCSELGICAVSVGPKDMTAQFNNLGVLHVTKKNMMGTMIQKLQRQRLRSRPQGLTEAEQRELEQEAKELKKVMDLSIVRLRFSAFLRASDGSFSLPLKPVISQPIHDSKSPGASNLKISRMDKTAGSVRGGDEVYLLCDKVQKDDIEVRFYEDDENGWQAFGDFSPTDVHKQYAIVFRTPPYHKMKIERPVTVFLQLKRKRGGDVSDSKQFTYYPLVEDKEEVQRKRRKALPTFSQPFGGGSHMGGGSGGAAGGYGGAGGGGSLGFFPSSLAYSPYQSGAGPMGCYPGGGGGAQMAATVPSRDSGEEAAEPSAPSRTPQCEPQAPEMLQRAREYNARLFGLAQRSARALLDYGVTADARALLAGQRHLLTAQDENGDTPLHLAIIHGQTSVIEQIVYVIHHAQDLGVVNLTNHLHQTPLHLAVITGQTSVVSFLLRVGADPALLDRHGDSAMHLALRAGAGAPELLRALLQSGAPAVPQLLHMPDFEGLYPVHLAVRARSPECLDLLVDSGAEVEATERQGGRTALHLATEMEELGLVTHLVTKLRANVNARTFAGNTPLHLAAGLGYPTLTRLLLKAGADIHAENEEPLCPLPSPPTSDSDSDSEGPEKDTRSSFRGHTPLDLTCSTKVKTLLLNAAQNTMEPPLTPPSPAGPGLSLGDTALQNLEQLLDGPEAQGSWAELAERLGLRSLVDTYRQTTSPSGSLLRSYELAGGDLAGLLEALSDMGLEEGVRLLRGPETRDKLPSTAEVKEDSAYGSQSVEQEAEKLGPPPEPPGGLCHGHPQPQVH
Nuclear factor NF-kappa-B complex (Homo sapiens), sequence (Q04206 whole entry, looked up): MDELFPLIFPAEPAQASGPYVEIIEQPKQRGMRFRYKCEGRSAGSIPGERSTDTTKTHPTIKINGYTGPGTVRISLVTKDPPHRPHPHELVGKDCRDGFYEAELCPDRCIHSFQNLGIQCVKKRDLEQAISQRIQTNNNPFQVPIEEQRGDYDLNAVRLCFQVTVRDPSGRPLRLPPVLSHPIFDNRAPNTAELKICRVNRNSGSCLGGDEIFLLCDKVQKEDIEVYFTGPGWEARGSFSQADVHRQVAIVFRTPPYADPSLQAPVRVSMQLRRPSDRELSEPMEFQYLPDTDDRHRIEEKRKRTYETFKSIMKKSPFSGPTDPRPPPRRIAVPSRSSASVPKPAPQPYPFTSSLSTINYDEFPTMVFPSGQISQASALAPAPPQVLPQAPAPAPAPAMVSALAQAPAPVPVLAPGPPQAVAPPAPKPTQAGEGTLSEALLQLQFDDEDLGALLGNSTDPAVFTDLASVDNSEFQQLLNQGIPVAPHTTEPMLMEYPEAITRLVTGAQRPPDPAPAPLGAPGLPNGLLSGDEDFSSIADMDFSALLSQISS

## CCC(=O)O[C@@H]1[C@@H](OC(=O)CC)[C@H](C)O[C@@H](OC[C@H]2O[C@@H](Oc3c(-c4ccc(O)c(O)c4)oc4cc(O)cc(O)c4c3=O)[C@H](OC(=O)CC)[C@@H](OC(=O)CC)[C@@H]2OC(=O)CC)[C@@H]1OC(=O)CC
Trichophyton rubrum [1]
  inhibition of growth at 100 µg/mL: 4.3%
K562 [2]
  Activity: 79.75%
Nannizzia gypsea [3]
  inhibition of growth at 20 µg/mL: 1.9%
Epidermophyton floccosum [4]
  growth inhibition (GI): inactive
Nannizzia gypsea [5]
  inhibition of growth at 100 µg/mL: 7.9%
[6]
  Activity: 1232.67 µmol/g
K562 [7]
  Activity: 12.35%
Epidermophyton floccosum [8]
  growth inhibition (GI): inactive
K562 [9]
  IC50: 7.17 µM
Paraphyton cookei [10]
  inhibition of growth at 20 µg/mL: 0.6%
K562 [11]
  Activity: 15.82%
[12]
  growth inhibition (GI): 0%
Trichophyton violaceum [13]
  inhibition of growth at 20 µg/mL: 10.7%
[14]
  inhibition: Active
Trichophyton tonsurans [15]
  inhibition of growth at 20 µg/mL: 5.4%
K562 [16]
  Activity: 17.7%
K562 [17]
  Activity: 27.46%
[18]
  Activity: 728.61 µmol/g
Trichophyton violaceum [19]
  inhibition of growth at 100 µg/mL: 15.8%
[20]
  inhibition of growth at 100 µg/mL: 5.7%
K562 [21]
  Activity: 2.55%
[22]
  logP at 0.5 h: 1.09
[23]
  growth inhibition (GI): inactive
K562 [24]
  Activity: 1.34%
Nannizzia gypsea [25]
  inhibition of growth at 100 µg/mL: 9.9%
Nannizzia gypsea [26]
  inhibition of growth at 20 µg/mL: 5.4%
K562 [27]
  Activity: 11.64%
Trichophyton rubrum [28]
  inhibition of growth at 20 µg/mL: 3.5%
K562 [29]
  Activity: 71.2%
[30]
  inhibition of growth at 20 µg/mL: 0%
K562 [31]
  Activity: 5.35%
Trichophyton tonsurans [32]
  inhibition of growth at 100 µg/mL: 17.8%
[33]
  Activity: 3.81 µmol/g
Paraphyton cookei [34]
  inhibition of growth at 100 µg/mL: 3.5%
